Experimental data taken from ChEMBL document CHEMBL4422682, “Synthesis and urease inhibitory potential of benzophenone sulfonamide hybrid in vitro and in silico” (Bioorg Med Chem, 2019).

What was measured:
Urease [1] = target: T1, Urease (Canavalia ensiformis, UniProt P07374); test: Inhibition of jack bean urease assessed as reduction in ammonia production using urea as substrate after 30 mins by indophenol method
Procedure, shortened: (§1)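 Compounds preincubated with urease (1 U/well) for 15 min at 30 °C. Urea (100 mM, as added) introduced and incubation continued at 30 °C. Ammonia formed was detected by the Weatherburn phenol-hypochlorite method: alkaline reagent (0.5% w/v NaOH, 0.1% NaOCl) and phenol reagent (1% w/v phenol, 0.005% w/v nitroprusside) were added, then 50 min at 30 °C. Absorbance read at 630 nm on a plate reader.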

Bacterial urease [2] = target: Bacterial urease (Bacteria, UniProt Q03284); test: (§2) Inhibition of bacterial urease using urea as substrate preincubated for 15 mins followed by substrate addition […]; format: protein-complex assay; procedure, shortened: as §1
Bacterial urease [3] = target: T2, Bacterial urease (Bacteria, UniProt Q03282+Q03283+Q03284); test: as §2; format: protein-complex assay; procedure, shortened: as §1
T2 sequence (Q03282 whole entry): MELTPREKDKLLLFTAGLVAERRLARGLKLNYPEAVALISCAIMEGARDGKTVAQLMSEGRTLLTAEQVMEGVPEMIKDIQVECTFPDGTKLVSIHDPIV
T2 sequence (Q03283 whole entry): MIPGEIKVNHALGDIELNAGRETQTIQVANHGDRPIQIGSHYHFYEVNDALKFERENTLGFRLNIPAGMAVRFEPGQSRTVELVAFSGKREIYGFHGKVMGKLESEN
T2 sequence (Q03284 whole entry): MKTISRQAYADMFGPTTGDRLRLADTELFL

Urease [4] = target: T1, Urease; test: Inhibition of jack bean urease using urea as substrate preincubated for 15 mins followed by substrate addition and measured after 10 mins […]; procedure, shortened: as §1
[5] = target: Bacterial urease (Bacteria) (UniProt Q03282+Q03283+Q03284); test: Potency index, ratio of acetohydroxamic acid IC50 to test compound IC50 for bacterial urease; format: protein-complex assay
Procedure, shortened: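 Spectrophotometric urease inhibition assay underlying the IC50s in the ratio, for test compounds and acetohydroxamic acid. Compound pre-incubated with urease (1 U/well) at 30 °C for 15 min. Urea (100 mM) was added and incubation continued at 30 °C. Phenol–nitroprusside and alkaline hypochlorite reagents were added, then 50 min at 30 °C. Ammonia was measured by the Weatherburn method, with absorbance change at 630 nm.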

T1 sequence (P07374 whole entry): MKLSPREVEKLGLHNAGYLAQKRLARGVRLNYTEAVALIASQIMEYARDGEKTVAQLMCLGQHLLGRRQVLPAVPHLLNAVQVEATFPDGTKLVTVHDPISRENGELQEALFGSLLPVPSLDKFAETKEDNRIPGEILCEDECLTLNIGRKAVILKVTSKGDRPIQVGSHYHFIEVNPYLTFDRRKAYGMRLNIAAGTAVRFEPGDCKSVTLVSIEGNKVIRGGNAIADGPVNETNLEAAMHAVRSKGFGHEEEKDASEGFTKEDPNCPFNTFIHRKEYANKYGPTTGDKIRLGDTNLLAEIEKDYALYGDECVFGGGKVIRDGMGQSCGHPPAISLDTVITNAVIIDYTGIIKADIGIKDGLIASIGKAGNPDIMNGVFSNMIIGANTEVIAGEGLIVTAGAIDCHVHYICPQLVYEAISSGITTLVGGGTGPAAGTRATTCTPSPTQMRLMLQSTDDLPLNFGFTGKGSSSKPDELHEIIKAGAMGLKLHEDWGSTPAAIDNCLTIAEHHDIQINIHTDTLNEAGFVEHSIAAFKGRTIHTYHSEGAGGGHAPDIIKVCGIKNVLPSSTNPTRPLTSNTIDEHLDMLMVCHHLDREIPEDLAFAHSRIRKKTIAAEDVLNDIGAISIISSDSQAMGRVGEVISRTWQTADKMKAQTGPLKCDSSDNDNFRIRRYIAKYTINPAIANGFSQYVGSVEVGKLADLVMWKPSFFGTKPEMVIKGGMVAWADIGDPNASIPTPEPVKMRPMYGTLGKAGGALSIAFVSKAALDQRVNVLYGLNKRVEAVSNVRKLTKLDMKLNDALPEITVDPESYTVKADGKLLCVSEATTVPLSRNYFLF

Row | SMILES | IC50 (Bacterial urease [2]) [µM] | IC50 (Bacterial urease [3]) | further results
1 | NS(=O)(=O)c1ccc(CCNC=C2C(=O)NC(=S)NC2=O)cc1 |  |  | IC50 (Urease [1]): 11.5 µM
2 | CN(C)c1cccc2c(S(=O)(=O)N/N=C(\c3ccccc3)c3ccc(O)cc3)cccc12 | 5.7 |  | 
3 | CN(C)c1cccc2c(S(=O)(=O)NN=C(c3ccccc3)c3ccccc3)cccc12 | 72.2 |  | 
4 | O=[N+]([O-])c1ccc(S(=O)(=O)NN=C(c2ccccc2)c2ccccc2)c([N+](=O)[O-])c1 | 69 |  | 
5 | CC(=O)NO [ACETOHYDROXAMIC ACID] | 29.2 |  | 
6 | O=[N+]([O-])c1ccc(S(=O)(=O)NN=C(c2ccccc2)c2ccccc2)cc1 |  | Not Active | 
7 | O=[N+]([O-])c1cccc(S(=O)(=O)NN=C(c2ccccc2)c2ccccc2)c1 |  | Not Active | 
8 | CCCCS(=O)(=O)NN=C(c1ccccc1)c1ccccc1 |  | Not Active | 
9 | O=S(=O)(N/N=C(\c1ccccc1)c1ccc(O)cc1)c1ccc(Cl)cc1Cl | 18 |  | 
10 | O=S(=O)(NN=C(c1ccccc1)c1ccccc1)c1cc(Cl)cc(Cl)c1O | 71.6 |  | 
11 | O=S(=O)(NN=C(c1ccccc1)c1ccccc1)c1ccccc1Cl |  | Not Active | 
12 | COc1ccc(S(=O)(=O)NN=C(c2ccccc2)c2ccccc2)c(OC)c1 |  | Not Active | 
13 | O=S(=O)(N/N=C(\c1ccccc1)c1ccc(O)cc1)c1ccccc1 | 16.3 |  | 
14 | O=S(=O)(NN=C(c1ccccc1)c1ccccc1)c1ccc(Cl)cc1Cl |  | Not Active | 
15 | CC(=O)Nc1ccc(S(=O)(=O)Nc2ccc(Br)cc2)cc1 |  |  | IC50 (Urease [4]): 62.4 µM
16 | Cc1cc(S(=O)(=O)NN=C(c2ccccc2)c2ccccc2)c(C)cc1Cl |  | Not Active | 
17 | O=S(=O)(NN=C(c1ccccc1)c1ccccc1)c1ccc2ccccc2c1 |  | Not Active | 
18 | O=[N+]([O-])c1cc(S(=O)(=O)NN=C(c2ccccc2)c2ccccc2)ccc1Cl |  | Not Active | 

Row | SMILES | IC50 (Bacterial urease [2]) [µM] | IC50 (Bacterial urease [3]) | further results
19 | COc1ccc(S(=O)(=O)N/N=C(\c2ccccc2)c2ccc(O)cc2)cc1 | 14.5 |  | 
20 | O=S(=O)(N/N=C(\c1ccccc1)c1ccc(O)cc1)c1cc(Cl)cc(Cl)c1O | 4.97 |  | 
21 | O=S(=O)(NN=C(c1ccccc1)c1ccccc1)c1ccc(Cl)cc1 | 66.1 |  | 
22 | O=S(=O)(NN=C(c1ccccc1)c1ccccc1)c1cc(Cl)c(Cl)cc1Cl |  | Not Active | 
23 | CS(=O)(=O)N/N=C(\c1ccccc1)c1ccc(O)cc1 | 43.4 |  | 
24 | Cc1ccc([N+](=O)[O-])cc1S(=O)(=O)NN=C(c1ccccc1)c1ccccc1 | 69 |  | 
25 | O=[N+]([O-])c1ccc(S(=O)(=O)N/N=C(\c2ccccc2)c2ccc(O)cc2)cc1 | 3.9 |  | Ratio IC50 [5]: 10
26 | O=S(=O)(N/N=C(\c1ccccc1)c1ccc(O)cc1)c1cc(Cl)c(Cl)cc1Cl | 57.9 |  | 
27 | O=S(=O)(N/N=C(\c1ccccc1)c1ccc(O)cc1)c1cc(Cl)ccc1Cl | 31.2 |  | 
28 | O=[N+]([O-])c1ccccc1S(=O)(=O)NN=C(c1ccccc1)c1ccccc1 |  | Not Active | 
29 | O=S(=O)(N/N=C(\c1ccccc1)c1ccc(O)cc1)c1ccccc1Cl | 16.9 |  | 
30 | Oc1ccc(/C(=N/NC(=S)Nc2cccc(Br)c2)c2ccccc2)cc1 |  |  | IC50 (Urease [4]): 8.7 µM
31 | O=S(=O)(CCCl)N/N=C(\c1ccccc1)c1ccc(O)cc1 | 55 |  | 
32 | O=S(=O)(NN=C(c1ccccc1)c1ccccc1)c1ccccc1 |  | Not Active | 
33 | O=[N+]([O-])c1ccc(NC(=S)N/N=C(\c2ccccc2)c2ccc(O)cc2)cc1 |  |  | IC50 (Urease [4]): 26.1 µM
34 | O=[N+]([O-])c1cccc(S(=O)(=O)NN=C(c2ccccc2)c2ccccc2)c1Cl |  | Not Active | 
35 | COc1ccc(S(=O)(=O)NN=C(c2ccccc2)c2ccccc2)cc1 |  | Not Active | 
36 | O=[N+]([O-])c1cccc(S(=O)(=O)N/N=C(\c2ccccc2)c2ccc(O)cc2)c1 | 13.7 |  | 
